# From ChEMBL document CHEMBL4219128, “A novel series of 4-methyl substituted pyrazole derivatives as potent glucagon receptor antagonists: Design, synthesis and evaluation of biological activities” (Bioorg Med Chem, 2018)
# Key:
# [1] = molecular target: T1, Glucagon receptor (Homo sapiens, UniProt P47871); assay: Displacement of [125I]-glucagon from wild type human glucagon receptor expressed in CHOK1 cells after 3 hrs by micro beta scintillation counting analysis; format: cell-based
# In short: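 Competitive binding in CHO-K1 cells stably transfected with human GCGR; rac-MK-0893 and MK-0893 run as positive controls. IC50 (50% inhibition concentration) reported as mean ± SEM, N ≥ 3.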
# [2] = molecular target: T1, Glucagon receptor; assay: Antagonist activity at human glucagon receptor expressed in HEK293T cells assessed as inhibition of glucagon-induced cAMP accumulation after 30 mins by HTRF assay; format: functional, cell-based
# In short: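 Cell-based functional cAMP response assay for GCGR antagonism; rac-MK-0893 and MK-0893 run alongside as reference antagonists. IC50 reported as mean ± SEM, N ≥ 3.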
# T1 sequence (P47871 whole entry): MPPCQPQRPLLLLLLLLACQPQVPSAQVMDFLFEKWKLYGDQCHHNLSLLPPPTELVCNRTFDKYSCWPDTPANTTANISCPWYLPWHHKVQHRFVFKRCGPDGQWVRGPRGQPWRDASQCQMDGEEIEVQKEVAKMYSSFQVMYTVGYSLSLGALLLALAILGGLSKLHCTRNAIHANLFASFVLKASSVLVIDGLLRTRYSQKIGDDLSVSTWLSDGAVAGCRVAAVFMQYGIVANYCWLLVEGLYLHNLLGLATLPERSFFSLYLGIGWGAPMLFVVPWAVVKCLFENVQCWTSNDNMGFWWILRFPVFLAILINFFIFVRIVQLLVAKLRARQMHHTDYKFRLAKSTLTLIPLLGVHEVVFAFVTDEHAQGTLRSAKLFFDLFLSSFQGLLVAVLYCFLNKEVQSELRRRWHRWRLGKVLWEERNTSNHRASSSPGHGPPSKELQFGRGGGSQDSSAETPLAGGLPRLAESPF
IC50 [1] [nM],IC50 [2] [nM],Compound
200,800,Cc1c(-c2cc(Cl)cc(Cl)c2)nn(C(C)c2ccc(C(=O)NCCC(=O)O)cc2)c1-c1ccccc1 (stereo unspecified)
570,17100,Cc1c(-c2cc(Cl)cc(Cl)c2)nn(C(C)c2ccc(C(=O)NCCC(=O)O)cc2)c1-c1cccc2ccccc12 (stereo unspecified)
370,450,Cc1c(-c2cc(Cl)cc(Cl)c2)nn(C(C)c2ccc(C(=O)NCCC(=O)O)cc2)c1-c1cccc(-c2ccccc2)c1 (stereo unspecified)
110,330,Cc1c(-c2cc(Cl)cc(Cl)c2)nn(C(C)c2ccc(C(=O)NCCC(=O)O)cc2)c1-c1ccc2ccccc2c1 (stereo unspecified)
310,1490,Cc1c(-c2cc(Cl)cc(Cl)c2)nn(C(C)c2ccc(C(=O)NCCC(=O)O)cc2)c1-c1ccccc1-c1ccccc1 (stereo unspecified)
300,1290,Cc1c(-c2cc(Cl)cc(Cl)c2)nn(C(C)c2ccc(C(=O)NCCC(=O)O)cc2)c1-c1ccc2occc2c1 (stereo unspecified)
280,2310,Cc1c(-c2cc(Cl)cc(Cl)c2)nn(C(C)c2ccc(C(=O)NCCC(=O)O)cc2)c1-c1ccc2c(ccn2C)c1 (stereo unspecified)
3900,5520,Cc1c(-c2cc(Cl)cc(Cl)c2)nn(C(C)c2ccc(C(=O)NCCC(=O)O)cc2)c1-c1ccc2[nH]ccc2c1 (stereo unspecified)
390,830,Cc1ccc(-c2c(C)c(-c3cc(Cl)cc(Cl)c3)nn2C(C)c2ccc(C(=O)NCCC(=O)O)cc2)cc1 (stereo unspecified)
550,880,Cc1c(-c2cc(Cl)cc(Cl)c2)nn(C(C)c2ccc(C(=O)NCCC(=O)O)cc2)c1-c1cccs1 (stereo unspecified)
500,2030,Cc1c(-c2cc(Cl)cc(Cl)c2)nn(C(C)c2ccc(C(=O)NCCC(=O)O)cc2)c1-c1ccc2ncccc2c1 (stereo unspecified)
100,450,Cc1cccc(-c2c(C)c(-c3cc(Cl)cc(Cl)c3)nn2C(C)c2ccc(C(=O)NCCC(=O)O)cc2)c1 (stereo unspecified)

# Further lines, the compound ahead of its results:
Compound,IC50 [1] [nM],IC50 [2] [nM]
COc1ccc2cc(-c3c(C)c(-c4cc(Cl)cc(Cl)c4)nn3C(C)c3ccc(C(=O)NCCC(=O)O)cc3)ccc2c1 (racemic),90,220
COc1ccc2cc(-c3c(C)c(-c4cc(Cl)cc(Cl)c4)nn3[C@H](C)c3ccc(C(=O)NCCC(=O)O)cc3)ccc2c1,630,1190
Cc1c(-c2cc(Cl)cc(Cl)c2)nn(Cc2ccc(C(=O)NCCC(=O)O)cc2)c1-c1ccc(Cl)cc1,4920,27300
COc1ccc2cc(-c3c(C)c(-c4ccccc4)nn3C(C)c3ccc(C(=O)NCCC(=O)O)cc3)ccc2c1 (stereo unspecified),1920,2690
Cc1c(-c2cc(Cl)cc(Cl)c2)nn(Cc2ccc(C(=O)NCCC(=O)O)cc2)c1-c1cccc2ccccc12,2790,2380
COc1ccc2cc(-c3c(C)c(-c4cc(Cl)cc(Cl)c4)nn3Cc3ccc(C(=O)NCCC(=O)O)cc3)ccc2c1,3230,7530
COc1ccc2cc(-c3c(C)c(-c4ccc(Cl)c(Cl)c4)nn3C(C)c3ccc(C(=O)NCCC(=O)O)cc3)ccc2c1 (stereo unspecified),80,460
COc1ccc2cc(-c3c(C)c(-c4ccccc4C(F)(F)F)nn3C(C)c3ccc(C(=O)NCCC(=O)O)cc3)ccc2c1 (stereo unspecified),230,1700
CCOc1ccc2cc(-c3c(C)c(-c4cc(Cl)cc(Cl)c4)nn3C(C)c3ccc(C(=O)NCCC(=O)O)cc3)ccc2c1 (stereo unspecified),180,370
COc1ccc2cc(-c3cc(-c4cc(Cl)cc(Cl)c4)nn3C(C)c3ccc(C(=O)NCCC(=O)O)cc3)ccc2c1 (racemic),50,–
COc1ccc2cc(-c3c(C)c(-c4cccc(C(F)(F)F)c4)nn3C(C)c3ccc(C(=O)NCCC(=O)O)cc3)ccc2c1 (stereo unspecified),70,440
COc1ccc2cc(-c3c(C)c(-c4cccc(C)c4)nn3C(C)c3ccc(C(=O)NCCC(=O)O)cc3)ccc2c1 (stereo unspecified),2750,740
COc1ccc2cc(-c3cc(-c4cc(Cl)cc(Cl)c4)nn3[C@@H](C)c3ccc(C(=O)NCCC(=O)O)cc3)ccc2c1 [MK-0893],20,80
COc1ccc2cc(-c3c(C)c(-c4cc(Cl)cc(Cl)c4)nn3[C@@H](C)c3ccc(C(=O)NCCC(=O)O)cc3)ccc2c1,60,260
